Only some compounds are listed: those with a hit (about 3.6% of all), similar ones and a draw of the others.
RAM inhibit: inhibitors of the yeast RAM network, primary screen, dse1pr::URA3 reporter, 5-FOA selection | S. cerevisiae dse1pr::URA3 reporter, 5-FOA growth OD615, 2 d; analog-sensitive cbk1-as2 kinase mutant strain | inhibition, % at 50 µM | 1.8% of 190,000 active;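 active means inhibition above a set limit, 3 SD over mean compound inhibition, cut at about 8.4% in these data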;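 further: 0% = DMSO-only wells with no growth and 100% = 10 µM 1-NA-PP1 full growth; inhibition rescues growth on 5-FOA so higher OD means more RAM inhibition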
Yeast life ext: compounds extending yeast replicative lifespan, primary screen, S. cerevisiae, OD615; S. cerevisiae growth with nicotinamide; deaD strain in restrictive glucose medium; inhibition of the nicotinamide effect, % at 10 µM; 0.68% of 130,000 active;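 active means inhibition above a set limit, placed 3 SD over the median of all compounds, cut at about 26% in these data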;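 further: 0% = nicotinamide-treated wells and 100% = cells grown without nicotinamide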
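Buffer or medium: CSMM-D glucose medium, restrictive; test system: modified budding yeast, DeaD strain; compound: single dose 10 µM compound, 0.25% DMSO; schedule: culture preincubation 4 h, compound exposure 48 h, both 30 °C; detection: optical density (absorbance) at 615 nm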
Yeast growth inh: growth inhibitors of yeast BB579 in restrictive medium, primary screen, yeast lifespan-shortening project, S. cerevisiae | OD615, 48 h | inhibition, % at 10 µM | 0.51% of 140,000 active | AID 804, 2007;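 active means inhibition above a set limit, 3 SD over the mean compound inhibition, cut at about 44% in these data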
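controls = amphotericin B 10 µg/mL, positive | assay system = DeaD yeast strain BB579 | schedule = 48 h compound exposure at 30 °C after 4 h preincubation | detection = OD615 turbidity measurement | medium = restrictive CSMM-D medium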
Measles CPE: compounds protecting cells from measles virus cytopathic effect, primary screen, measles RdRp inhibitor project, single point, MLSMR library, absorbance; protection (pct of control), % at 4 µM; Measles virus-infected cells, CPE protection; 1.5% of 140,000 active; in the data active means protection mostly above about 24%, no sharp cut-off; inactive means mostly below about 26%
RAM efflux-def: 5-FOA growth of efflux-deficient control yeast, dose response, counter-screen for RAM network inhibitor project, S. cerevisiae, OD615; S. cerevisiae efflux-deficient reporter strain, 5-FOA growth OD615, 2 days; max inhibition, %; 1,200 tested, under 10 active; shares compounds with RAM inhibit; call rule not given here;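 further: plate controls were vehicle for no effect and reference inhibitor for full effect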
* = called active by the depositor.

How did CC(C)CCN1CCN(Cc2cnc(N3CCCC3)s2)CC1CCO (configuration not stated) do in these assays?
RAM inhibit: 0

Results for COc1cccc2sc(N(CCCN(C)C)C(=O)c3sc4ccccc4c3Cl)nc12 ?
RAM inhibit: 1; Yeast life ext: 4; Yeast growth inh: -24; Measles CPE: 4

How did CCOCC(=O)Nc1cc(C(=O)OC)ccc1C(=O)OC do in these assays?
RAM inhibit: 2; Yeast life ext: -6; Yeast growth inh: -10; Measles CPE: 9

What do the screens show for `CCOC(=O)CCCSc1nnc(CCCCCN2C(=O)c3cccc4cccc(c34)C2=O)o1`?
RAM inhibit: 14*; Yeast life ext: 5; Yeast growth inh: -37; Measles CPE: 29; RAM efflux-def: 3

What do the screens show for `O=C(CN(c1ccc(Cl)cc1)S(=O)(=O)c1ccc(Cl)c([N+](=O)[O-])c1)NCCc1ccc(F)cc1`?
RAM inhibit: 4; Yeast life ext: 6; Yeast growth inh: -49; Measles CPE: 7

What do the screens show for `CC(C)=C1C(=O)NN(c2ccc(C)c(Cl)c2)C1=O`?
RAM inhibit: 3; Yeast life ext: 45*; Yeast growth inh: -23; Measles CPE: 7

Results for CC(C)(C)N1C(=O)c2ccc(C(=O)Nc3ccc(-c4nc5ccccc5[nH]4)cc3)cc2C1=O ?
RAM inhibit: 4; Yeast life ext: 0; Yeast growth inh: -22; Measles CPE: 15

How did COc1ccccc1-n1c(SCc2cc(=O)oc3cc(O)ccc23)nc2ccccc2c1=O do in these assays?
RAM inhibit: 7; Yeast life ext: 3; Yeast growth inh: -47; Measles CPE: 17

What do the screens show for `CCCCSc1nnc([C@H](CC(C)C)NC(=O)OC(C)(C)C)o1`?
RAM inhibit: 16*; Yeast life ext: -11; Yeast growth inh: 12; Measles CPE: 5; RAM efflux-def: 2

What do the screens show for `CC(C)(CNC(=S)NCCc1ccccc1)CNC(=S)NCCc1ccccc1`?
RAM inhibit: 15*; Yeast life ext: -5; Yeast growth inh: 73*; Measles CPE: 8; RAM efflux-def: 7

How did COc1cccc(NC(=O)CSc2nnc(COc3ccc4c(c3)CCCC4)o2)c1 do in these assays?
RAM inhibit: 12*; Yeast growth inh: -19; Measles CPE: 15; RAM efflux-def: 2

What do the screens show for `CCN1C(=O)C(CC(=O)Nc2ccc(OC)cc2)N(CCc2ccc(F)cc2)C1=S` (configuration not stated)?
RAM inhibit: 16*; RAM efflux-def: 2

Results for O=C(Cn1nnc(-c2ccccc2NC(=O)c2ccccc2F)n1)NC1CCCC1 ?
RAM inhibit: 3

Results for O=C(NCCN1CCOCC1)c1cnn2c(-c3ccccc3)cc(-c3ccccc3)nc12 ?
RAM inhibit: -1; Yeast life ext: -13; Yeast growth inh: -17; Measles CPE: 17

What do the screens show for `COc1cccc(-c2cc(C(=O)Nc3ccn(Cc4ccc(C)cc4)n3)no2)c1`?
RAM inhibit: 17*; RAM efflux-def: 3

Results for CCN(CC(=O)NC(C)C)C(=O)[C@H](C)NC(=O)c1ccc(Br)cc1 ?
RAM inhibit: 0

How did CCN1C(=O)C2(C(C#N)=C(N)Oc3c2c(C)nn3-c2ccccc2)c2ccccc21 (configuration not stated) do in these assays?
RAM inhibit: 2; Yeast life ext: -5; Yeast growth inh: -20; Measles CPE: 13

Results for O=C(c1ccc(COc2c(F)c(F)c(F)c(F)c2F)o1)N1CCOCC1 ?
RAM inhibit: 2; Yeast life ext: -14; Yeast growth inh: -32; Measles CPE: 4

Results for N#Cc1c(N)nc(SCc2ccccn2)c(C#N)c1-c1cccs1 ?
RAM inhibit: 12*; Yeast life ext: -8; Yeast growth inh: -51; Measles CPE: 25; RAM efflux-def: 4

Results for CC(C)OCCCNC(=O)C(NS(=O)(=O)c1ccc2c(c1)c(=O)n(C)c(=O)n2C)c1ccccc1 (configuration not stated) ?
RAM inhibit: 13*; RAM efflux-def: 3

Results for CCN(Cc1ccccc1)S(=O)(=O)c1ccc(S(=O)(=O)N(Cc2cccc(OC)c2)CC2CCCO2)cc1 (configuration not stated) ?
RAM inhibit: 16*; Yeast life ext: -1; Yeast growth inh: -51; Measles CPE: 23; RAM efflux-def: 6
